Experimental data reported in ChEMBL document CHEMBL1129275, “Synthesis and in vitro and in vivo characteristics of an iodinated analogue of the beta-adrenoceptor antagonist carazolol” (J Med Chem, 1996).

Tests used:
Settings in all cases: in vivo
Oryctolagus cuniculus [1] = assay: Biodistribution pattern of [123I]- ligand was evaluated in intestine of anesthetized rabbit after Intravenous injection of 50 uCi after 2 hr; type: ADME, organism-based
Summary of the method: (§1)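 Male New Zealand white rabbits, 2.5–3.5 kg, anesthetized with 5 mg/kg xylazine plus 30 mg/kg ketamine im. Each received 50 uCi radioligand (specific activity > 5000 Ci/mmol) iv via ear vein. Animals were killed with 200 mg/kg pentobarbital im at the set time. Blood was drawn by intracardiac puncture and organs weighed. Gamma counting was decay-corrected, expressed as %ID x kg body weight/g tissue, mean ± SEM, n = 3/time point.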

Oryctolagus cuniculus [2] = assay: Biodistribution pattern of [123I]- ligand was evaluated in left atrial muscle of anesthetized rabbit after Intravenous injection of 50 uCi after 2 hr; type: ADME, organism-based, Muscle tissue; summary of the method: as §1
Oryctolagus cuniculus [3] = assay: Biodistribution pattern of [123I]- ligand was evaluated in left ventricular muscle of anesthetized rabbit after Intravenous injection of 50 uCi after 2 hr; type: ADME, organism-based, Muscle tissue; summary of the method: as §1
Oryctolagus cuniculus [4] = assay: Biodistribution pattern of [123I]- ligand was evaluated in right atrial muscle of anesthetized rabbit after Intravenous injection of 50 uCi after 2 hr; type: ADME, organism-based, Muscle tissue
Summary of the method: (§2)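 Male New Zealand white rabbits (2.5–3.5 kg), anesthetized with xylazine 5 mg/kg plus ketamine 30 mg/kg im, given 50 µCi radioligand (specific activity >5000 Ci/mmol) iv via ear vein. Euthanized at set times by pentobarbital 200 mg/kg im, n = 3/time point. Organs removed and weighed, gamma-counted, decay/weight corrected; expressed as % ID x kg body weight/g tissue, mean ± SEM.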

Oryctolagus cuniculus [5] = assay: Biodistribution pattern of [123I]- ligand was evaluated in right ventricular muscle of anesthetized rabbit after Intravenous injection of 50 uCi after 2 hr; type: ADME, organism-based, Muscle tissue; summary of the method: as §2
Oryctolagus cuniculus [6] = assay: Cerebral biodistribution pattern of [123I]- ligand was evaluated in striatum of anesthetized rabbit after Intravenous injection of 50 uCi after 2 hr; type: ADME, organism-based; summary of the method: as §2
Oryctolagus cuniculus [7] = assay: Cerebral biodistribution pattern of [123I]- ligand was evaluated in thalamus of anesthetized rabbit after Intravenous injection of 50 uCi after 2 hr; type: ADME, organism-based; summary of the method: as §2
Oryctolagus cuniculus [8] = assay: Biodistribution pattern of [123I]- ligand was evaluated in muscle of anesthetized rabbit after Intravenous injection of 50 uCi after 2 hr; type: ADME, organism-based, Muscle tissue; summary of the method: as §1
Oryctolagus cuniculus [9] = assay: Cerebral biodistribution pattern of [123I]- ligand was evaluated in frontal cortex of anesthetized rabbit after Intravenous injection of 50 uCi after 2 hr; type: ADME, organism-based; summary of the method: as §2
Oryctolagus cuniculus [10] = assay: Cerebral biodistribution pattern of [123I]- ligand was evaluated in hypothalamus of anesthetized rabbit after Intravenous injection of 50 uCi after 2 hr; type: ADME, organism-based; summary of the method: as §2
Oryctolagus cuniculus [11] = assay: […] biodistribution pattern of [123I]- ligand was evaluated in kidney of anesthetized rabbit after Intravenous injection of 50 uCi after 2 hr; type: ADME, organism-based; summary of the method: as §2
Oryctolagus cuniculus [12] = assay: Cerebral biodistribution pattern of [123I]- ligand was evaluated in pituitary gland of anesthetized rabbit after Intravenous injection of 50 uCi after 2 hr; type: ADME, organism-based; summary of the method: as §2
Oryctolagus cuniculus [13] = assay: Biodistribution pattern of [123I]- ligand was evaluated in blood of anesthetized rabbit after Intravenous injection of 50 uCi after 2 hr; type: ADME, organism-based; summary of the method: as §1
Oryctolagus cuniculus [14] = assay: Biodistribution pattern of [123I]- ligand was evaluated in fat of anesthetized rabbit after Intravenous injection of 50 uCi after 2 hr; type: ADME, organism-based, Adipose tissue; summary of the method: as §1
Oryctolagus cuniculus [15] = assay: Biodistribution pattern of [123I]- ligand was evaluated in spleen of anesthetized rabbit after Intravenous injection of 50 uCi after 2 hr; type: ADME, organism-based; summary of the method: as §2
Oryctolagus cuniculus [16] = assay: Biodistribution pattern of [123I]- ligand was evaluated in liver of anesthetized rabbit after Intravenous injection of 50 uCi after 2 hr; type: ADME, organism-based; summary of the method: as §1
Oryctolagus cuniculus [17] = assay: Biodistribution pattern of [123I]- ligand was evaluated in lung of anesthetized rabbit after Intravenous injection of 50 uCi after 2 hr; type: ADME, organism-based; summary of the method: as §1
Oryctolagus cuniculus [18] = assay: Cerebral biodistribution pattern of [123I]- ligand was evaluated in cerebellum of anesthetized rabbit after Intravenous injection of 50 uCi after 2 hr; type: ADME, organism-based; summary of the method: as §2

| ID x kg of body weight/g of tissue (Oryctolagus cuniculus [1]) [%] | ID x kg of body weight/g of tissue (Oryctolagus cuniculus [2]) [%] | ID x kg of body weight/g of tissue (Oryctolagus cuniculus [3]) [%] | ID x kg of body weight/g of tissue (Oryctolagus cuniculus [4]) [%] | ID x kg of body weight/g of tissue (Oryctolagus cuniculus [5]) [%] | ID x kg of body weight/g of tissue (Oryctolagus cuniculus [6]) [%] | ID x kg of body weight/g of tissue (Oryctolagus cuniculus [7]) [%] | ID x kg of body weight/g of tissue (Oryctolagus cuniculus [8]) [%] | ID x kg of body weight/g of tissue (Oryctolagus cuniculus [9]) [%] | ID x kg of body weight/g of tissue (Oryctolagus cuniculus [10]) [%] | ID x kg of body weight/g of tissue (Oryctolagus cuniculus [11]) [%] | ID x kg of body weight/g of tissue (Oryctolagus cuniculus [12]) [%] | ID x kg of body weight/g of tissue (Oryctolagus cuniculus [13]) [%] | ID x kg of body weight/g of tissue (Oryctolagus cuniculus [14]) [%] | ID x kg of body weight/g of tissue (Oryctolagus cuniculus [15]) [%] | ID x kg of body weight/g of tissue (Oryctolagus cuniculus [16]) [%] | ID x kg of body weight/g of tissue (Oryctolagus cuniculus [17]) [%] | ID x kg of body weight/g of tissue (Oryctolagus cuniculus [18]) [%] | SMILES |
| --- | --- | --- | --- | --- | --- | --- | --- | --- | --- | --- | --- | --- | --- | --- | --- | --- | --- | --- |
| 0.46 | < 0.05 | < 0.08 | < 0.05 | < 0.08 | 0.08 | 0.06 | < 0.03 | 0.1 | 0.06 | 0.09 | 0.07 | 0.01 | 0.04 | 0.12 | 0.1 | < 0.8 | 0.17 | CC(C)(C)NCC(O)COc1cccc2[nH]c(=O)[nH]c12 (stereo not given) [CGP-12177] |
| 0.29 | < 0.07 | < 0.09 | < 0.07 | < 0.09 | < 0.04 | 0.04 | < 0.03 | < 0.05 | 0.04 | 0.1 | 0.06 | 0.01 | 0.04 | 0.1 | 0.1 |  | < 0.04 | CC(C)NCC(O)COc1cccc2ccccc12 (stereo not given) [PROPRANOLOL] |
